Test results reported in ChEMBL document CHEMBL5678801, “A benzothiophene inhibitor of mitogen-activated protein kinase-activated protein kinase 2 inhibits tumor necrosis factor alpha production and has oral anti-inflammatory efficacy in acute and chronic models of inflammation” (J Pharmacol Exp Ther, 2010).

Experiments:
[1] = biological target: Receptor-interacting serine/threonine-protein kinase 2 (Homo sapiens, UniProt O43353); experiment: Inhibition of RIPK2 (unknown origin)
How it was run: (§1)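 Kinase panel: 200 kinases were first screened at 1 μM inhibitor for percent inhibition. Those above 50% inhibition were then titrated for IC50. MgATP was fixed at the Km(app) determined for each enzyme.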

Rattus norvegicus = organism: Rattus norvegicus; experiment: Inhibition of rat MK2 assessed as unbound fraction
[2] = Half life in Sprague-Dawley rat measured upto 24 hrs by […] analysis; type: ADME; conditions: in vivo
How it was run: (§2)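 Male Sprague-Dawley rats (275-300 g), carotid-catheterized and acclimated overnight. Dosing was i.v. at 1 mpk (n=2) in 70% saline/20% PEG-400/10% ethanol, or oral at 3 mpk (n=3) as a suspension in 0.5% HPMC/Tween. Plasma drug was measured by LC-MS/MS. Cmax and Tmax were read from individual profiles. t½ came from the terminal log-linear slope and AUC by the linear trapezoidal rule. CL = dose/AUC0-∞, Vdss = CL×MRT, F = dose-normalized AUC po/iv.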

[3] = biological target: T1, Serine/threonine-protein kinase BRSK2 (Homo sapiens, UniProt Q8IWQ3); experiment: Inhibition of BrSK2 (unknown origin); how it was run: as §1
T1 sequence (Q8IWQ3 whole entry): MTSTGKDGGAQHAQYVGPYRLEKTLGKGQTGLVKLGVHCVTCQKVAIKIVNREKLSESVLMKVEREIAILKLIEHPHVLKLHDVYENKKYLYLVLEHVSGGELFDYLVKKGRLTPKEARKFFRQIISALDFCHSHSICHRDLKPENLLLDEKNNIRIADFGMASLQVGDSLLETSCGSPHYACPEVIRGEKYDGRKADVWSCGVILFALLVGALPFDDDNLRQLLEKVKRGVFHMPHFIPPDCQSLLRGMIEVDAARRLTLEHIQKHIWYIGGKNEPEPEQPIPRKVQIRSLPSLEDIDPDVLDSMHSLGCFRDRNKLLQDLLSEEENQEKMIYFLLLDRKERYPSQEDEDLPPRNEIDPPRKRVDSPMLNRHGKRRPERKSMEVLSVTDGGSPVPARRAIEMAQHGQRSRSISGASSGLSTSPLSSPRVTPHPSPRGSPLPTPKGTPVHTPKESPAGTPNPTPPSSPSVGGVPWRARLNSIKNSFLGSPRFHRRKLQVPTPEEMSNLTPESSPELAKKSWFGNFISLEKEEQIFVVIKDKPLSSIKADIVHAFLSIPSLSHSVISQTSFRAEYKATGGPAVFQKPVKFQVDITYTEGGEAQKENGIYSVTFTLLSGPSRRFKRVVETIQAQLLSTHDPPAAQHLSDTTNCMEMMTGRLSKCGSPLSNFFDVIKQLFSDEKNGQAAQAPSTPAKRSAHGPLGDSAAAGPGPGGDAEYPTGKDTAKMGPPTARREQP

[4] = biological target: MAP kinase-activated protein kinase 3 (Homo sapiens, UniProt Q16644); experiment: Inhibition of recombinant MK3 (unknown origin) expressed in Escherichia coli using KKKALSRQLSVAA as substrate incubated for 1 hr followed by substrate addition in presence of ATP
Chain of MAP kinase-activated protein kinase 3 (Q16644 whole entry): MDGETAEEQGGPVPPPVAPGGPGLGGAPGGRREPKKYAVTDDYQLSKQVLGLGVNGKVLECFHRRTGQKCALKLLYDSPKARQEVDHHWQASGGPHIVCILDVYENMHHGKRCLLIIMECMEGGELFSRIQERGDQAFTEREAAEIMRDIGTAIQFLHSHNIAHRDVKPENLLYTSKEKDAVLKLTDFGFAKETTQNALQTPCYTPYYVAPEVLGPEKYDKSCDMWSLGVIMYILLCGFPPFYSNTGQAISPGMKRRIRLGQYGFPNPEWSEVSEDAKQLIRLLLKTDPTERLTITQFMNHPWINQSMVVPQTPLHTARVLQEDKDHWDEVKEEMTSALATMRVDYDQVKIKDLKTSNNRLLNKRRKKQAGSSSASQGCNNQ
How it was run: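 Recombinant kinase first activated with activated p38α (1:50 molar ratio) and 250 μM ATP for 1 hr at 30°C. Activity measured by 33P-labelled product peptide, separated by ion exchange. MgATP fixed at the Km(app) determined for each enzyme. IC50 values from duplicate experiments.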

[5] = Inhibition of IL-6 production in LPS induced human PBMC cells preincubated with compound for 1 hr followed by LPS induction and measured after 16 hrs by MSD analysis; type: functional, cell-based
How it was run: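 Human PBMCs were pretreated with compound for 1 h (<1% DMSO final), then stimulated with LPS 100 ng/ml at 37°C. Cytokines in culture media were read by MSD 4-plex: TNFα at 4 h; IL-1β, IL-6 and IL-8 at 16 h. Data are means ±S.E.M. of two independent experiments in duplicate, three donors. IC50 by 4-parameter nonlinear regression.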

[6] = Antiinflammatory activity in human Whole blood cell assessed as inhibition of LPS induced IL-6 production preincubated for 1 hr followed by LPS stimulation and measured after 16 hrs by MSD analysis; type: functional, cell-based
How it was run: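 Human whole blood was stimulated ex vivo with LPS 100 ng/ml. Plasma cytokines were read by MSD 4-plex: TNFα at 4 h; IL-1β, IL-6 and IL-8 at 16 h. Data are means ±S.E.M. of two independent experiments in duplicate, three donors. IC50 by 4-parameter nonlinear regression.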

[7] = Inhibition of CaMK II (unknown origin); design: species or system Homo sapiens
[8] = Tmax in Sprague-Dawley rat measured upto 24 hrs by […] analysis; type: ADME; conditions: in vivo; how it was run: as §2
[9] = biological target: T2, MAP kinase-activated protein kinase 2 (Homo sapiens, UniProt P49137)
Target sequence in this assay (P49137 whole entry, looked up, the tested form may be a part): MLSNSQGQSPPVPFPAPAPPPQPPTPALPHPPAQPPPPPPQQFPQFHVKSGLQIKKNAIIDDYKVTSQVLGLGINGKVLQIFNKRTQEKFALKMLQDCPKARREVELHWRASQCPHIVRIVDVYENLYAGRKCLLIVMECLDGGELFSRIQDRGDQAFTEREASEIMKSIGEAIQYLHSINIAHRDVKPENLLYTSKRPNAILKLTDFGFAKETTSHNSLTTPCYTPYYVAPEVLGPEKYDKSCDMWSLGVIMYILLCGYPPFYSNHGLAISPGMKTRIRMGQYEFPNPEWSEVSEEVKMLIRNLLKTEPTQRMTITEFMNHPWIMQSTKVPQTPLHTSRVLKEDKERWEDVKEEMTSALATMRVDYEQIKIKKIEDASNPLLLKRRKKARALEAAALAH

[10] = biological target: T2, MAP kinase-activated protein kinase 2; experiment: Binding affinity to recombinant N-terminal truncated MK2 (45 to 371 residues) (unknown origin) expressed in Escherichia coli assessed as dissociation constant measured after 15 mins by surface plasmon resonance spectroscopy analysis
How it was run: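 SPR on biotinylated MK2 captured on a streptavidin-coated CM5 chip, at 25°C. Running buffer was 10 mM HEPES, 150 mM NaCl, 0.005% P20, flowing at 60 μl/min. Compound at 1-100 nM was injected for 4 min, then dissociation was followed for 15 min. Real-time binding kinetics were recorded.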
Target sequence in this assay (P49137 whole entry, the tested form may be a part): as the sequence (P49137 whole entry, looked up, the tested form may be a part) above

Chain of Receptor-interacting serine/threonine-protein kinase 2 (O43353 whole entry): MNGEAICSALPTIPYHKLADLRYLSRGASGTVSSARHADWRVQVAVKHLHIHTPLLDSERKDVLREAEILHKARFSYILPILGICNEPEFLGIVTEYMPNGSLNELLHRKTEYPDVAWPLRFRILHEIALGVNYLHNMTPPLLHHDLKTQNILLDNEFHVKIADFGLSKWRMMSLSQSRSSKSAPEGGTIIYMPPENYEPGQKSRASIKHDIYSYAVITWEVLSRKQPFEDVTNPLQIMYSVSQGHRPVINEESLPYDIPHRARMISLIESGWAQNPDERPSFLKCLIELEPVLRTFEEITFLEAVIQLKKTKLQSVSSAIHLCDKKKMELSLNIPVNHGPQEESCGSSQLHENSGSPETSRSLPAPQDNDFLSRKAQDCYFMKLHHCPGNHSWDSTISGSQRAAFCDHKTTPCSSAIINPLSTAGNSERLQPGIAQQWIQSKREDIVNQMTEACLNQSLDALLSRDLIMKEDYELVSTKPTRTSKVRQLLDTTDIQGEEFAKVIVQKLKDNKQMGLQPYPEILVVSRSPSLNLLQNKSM

- IC50 [1]: 590 nM
- fEC50 (Rattus norvegicus): 110 nM
- half-life [2]: 546 min
- IC50 [3]: 90 nM
- IC50 [4]: 53 nM
- IC50 [5]: 1260 nM
- IC50 [6]: 10300 nM
- IC50 [7]: 70 nM
- Tmax [8]: 10.2 min
- T1/2 [9]: 2.43 min
- Kd [10]: 5.9 nM
SMILES: Cc1ccc(-c2ccc3c(ccc4sc5c(c43)NC[C@@H](C)NC5=O)n2)cn1
